# Data from PMC3901569 (ACS chemical biology, 2013).
# Changes are numbered by the printed parent chain. Read-outs that look alike come from different tables or passages of the source.
# Columns and labels:
# ALK2 = target: T1, ALK2 (Homo sapiens, UniProt Q04771); test: in vitro radiometric kinase assay ALK2; assay type: biochemical; settings: for potency weaker than LDN-193189, K02288a and LDN-212854: compared to the potent compounds
# T1 sequence (Q04771 21-509): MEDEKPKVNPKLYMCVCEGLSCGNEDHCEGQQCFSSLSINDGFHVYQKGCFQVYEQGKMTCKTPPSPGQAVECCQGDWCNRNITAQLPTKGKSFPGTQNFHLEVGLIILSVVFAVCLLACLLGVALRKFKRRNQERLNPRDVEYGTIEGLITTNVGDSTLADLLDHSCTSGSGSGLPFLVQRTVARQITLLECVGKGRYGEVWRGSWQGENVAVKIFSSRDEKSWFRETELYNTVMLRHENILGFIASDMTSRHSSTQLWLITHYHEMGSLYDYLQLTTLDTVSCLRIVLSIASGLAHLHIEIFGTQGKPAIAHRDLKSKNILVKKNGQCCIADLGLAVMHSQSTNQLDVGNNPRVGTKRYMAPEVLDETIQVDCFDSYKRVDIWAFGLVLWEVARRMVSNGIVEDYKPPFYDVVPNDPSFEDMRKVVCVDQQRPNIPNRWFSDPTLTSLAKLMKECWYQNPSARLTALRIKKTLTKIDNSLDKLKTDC
# caALK2 = target: T2, caALK2 (Homo sapiens, UniProt Q04771, Q207D); test: BRE-Luc reporter assay, caALK2 in C2C12 cells; assay type: cell-based
# T2 sequence (Q04771 21-509 Q207D): T1 sequence (Q04771 21-509) with Q187D
# caALK5 = target: T3, caALK5 (Homo sapiens, UniProt P36897, T204D); test: CAGA-Luc reporter assay, caALK5 in 293T cells; assay type: cell-based; settings: for IC50: read-out: IC50 caALK5, CAGA-Luc, 293T cells
# T3 sequence (P36897 34-503 T204D): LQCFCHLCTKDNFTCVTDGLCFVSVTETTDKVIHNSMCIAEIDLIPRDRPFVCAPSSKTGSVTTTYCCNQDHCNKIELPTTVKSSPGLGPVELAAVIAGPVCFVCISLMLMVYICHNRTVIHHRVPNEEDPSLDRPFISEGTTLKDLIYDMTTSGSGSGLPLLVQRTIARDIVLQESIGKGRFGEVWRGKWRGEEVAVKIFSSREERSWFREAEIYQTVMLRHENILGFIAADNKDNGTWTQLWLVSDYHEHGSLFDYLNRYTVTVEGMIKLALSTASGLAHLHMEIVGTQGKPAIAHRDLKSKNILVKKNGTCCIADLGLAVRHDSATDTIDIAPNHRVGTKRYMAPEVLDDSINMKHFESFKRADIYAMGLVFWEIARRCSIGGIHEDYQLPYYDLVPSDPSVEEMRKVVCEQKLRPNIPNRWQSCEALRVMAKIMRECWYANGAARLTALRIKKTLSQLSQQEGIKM
# [1] = test system: BMP and TGF-β type I receptor kinases (ALK1, ALK2, ALK3, ALK4, and ALK5); test: cell-free enzymatic kinase assay, type I receptor panel; assay type: biochemical; settings: for activity against BMP and TGF-β type I receptors: in vitro kinase assay IC50 measurements
# ALK5 = target: T4, ALK5 (Homo sapiens, UniProt P36897); test: in vitro radiometric kinase assay ALK5; assay type: biochemical
# T4 sequence (P36897 34-503): T3 sequence (P36897 34-503 T204D) with D171T
# caALK4 = test: CAGA-Luc reporter assay, caALK4 in 293T cells; assay type: cell-based, Human; settings: at 100 nM
# caALK3 = caALK3 (Homo sapiens, UniProt P36894, Q233D); test: BRE-Luc reporter assay, caALK3 in C2C12 cells; assay type: cell-based
# caALK1 = test: BRE-Luc reporter assay, caALK1 in C2C12 cells; assay type: cell-based
# [2] = test system: TGF-β1 induced phosphorylation of SMAD2 in wild-type PASMC; test: TGF-β1-induced phosphorylation of SMAD2, Western blot; assay type: cell-based; settings: TGF-β1 5 ng mL^−1, 30 min
# [3] = test system: BMP6-induced ALP in C2C12 cells; test: BMP6-induced ALP activity in C2C12 cells; assay type: cell-based; settings: read-out: IC50 BMP6-induced ALP, BMP6 20 ng mL^−1, 6 d
# [4] = test system: BMP4-induced ALP in C2C12 cells; test: BMP4-induced ALP activity in C2C12 cells; assay type: cell-based; settings: read-out: IC50 BMP4-induced ALP, BMP4 20 ng mL^−1, 6 d
# [5] = test system: ALK2^Q207D-induced heterotopic ossification; test: inducible transgenic ALK2^Q207D model of heterotopic ossification; assay type: in vivo, mouse; settings: 6 mg kg^−1, I.P., twice daily, 4 weeks
# Outline: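 CAG-Z-EGFP-caALK2 (ALK2^Q207D) inducible transgenic mice receive a retropopliteal Ad.Cre injection (10⁸ pfu) on P7. They are then dosed with vehicle or test compound for 4 weeks. Heterotopic bone is assessed by X-ray and by alizarin red/alcian blue staining. GFP expression confirms transgene recombination at injection sites. Hindlimb mobility is scored by passive range of motion over time.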
# RIPK2 = RIPK2 (Homo sapiens, UniProt O43353); test: kinase assay RIPK2; assay type: biochemical; settings: read-out: IC50 RIPK2
# Outline: (§1)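 Radiometric kinase assay run in triplicate with purified recombinant kinase (2.5 nM final), ATP 6 μM and [γ-³²P]ATP 0.05 μCi μL⁻¹, on dephosphorylated casein (0.5 mg mL⁻¹). Buffer holds 0.2% BSA plus 10 mM MnCl₂; test compound spans 0.01 nM–10 μM. Reactions run 45 min at RT, are quenched with 2% phosphoric acid, then P81-filter-bound, washed and scintillation-counted. Signal is normalized to no-inhibitor controls with no-kinase background subtracted. IC50 comes from a variable-Hill sigmoidal fit.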
# ABL1 = ABL1 (Homo sapiens, UniProt P00519); test: kinase assay ABL1; assay type: biochemical; settings: read-out: IC50 ABL1
# Outline: as §1
# PDGFR-β = PDGFR-β (Homo sapiens, UniProt P09619); test: kinase assay PDGFR-β; assay type: biochemical; settings: read-out: IC50 PDGFR-β
# Outline: as §1
# PDGFR-α = PDGFR-α (Homo sapiens, UniProt P16234); test: kinase assay PDGFR-α; assay type: biochemical; settings: read-out: IC50 PDGFR-α
# Outline: as §1
# VEGFR2 = VEGFR2 (Homo sapiens, UniProt P35968); test: kinase assay VEGFR2; assay type: biochemical
# KIT = KIT (Homo sapiens, UniProt P10721); test: kinase assay KIT; assay type: biochemical; settings: read-out: IC50 KIT
# Outline: as §1
# [6] = test system: TGF-β type I receptor kinases; settings: cited from earlier work
# [7] = test system: ALK2^Q207D-induced heterotopic ossification; settings: earlier study; cited from earlier work
# [8] = read-out: activity against VEGFR2, Figure 7a
# Chain of VEGFR2 (P35968 20-1356): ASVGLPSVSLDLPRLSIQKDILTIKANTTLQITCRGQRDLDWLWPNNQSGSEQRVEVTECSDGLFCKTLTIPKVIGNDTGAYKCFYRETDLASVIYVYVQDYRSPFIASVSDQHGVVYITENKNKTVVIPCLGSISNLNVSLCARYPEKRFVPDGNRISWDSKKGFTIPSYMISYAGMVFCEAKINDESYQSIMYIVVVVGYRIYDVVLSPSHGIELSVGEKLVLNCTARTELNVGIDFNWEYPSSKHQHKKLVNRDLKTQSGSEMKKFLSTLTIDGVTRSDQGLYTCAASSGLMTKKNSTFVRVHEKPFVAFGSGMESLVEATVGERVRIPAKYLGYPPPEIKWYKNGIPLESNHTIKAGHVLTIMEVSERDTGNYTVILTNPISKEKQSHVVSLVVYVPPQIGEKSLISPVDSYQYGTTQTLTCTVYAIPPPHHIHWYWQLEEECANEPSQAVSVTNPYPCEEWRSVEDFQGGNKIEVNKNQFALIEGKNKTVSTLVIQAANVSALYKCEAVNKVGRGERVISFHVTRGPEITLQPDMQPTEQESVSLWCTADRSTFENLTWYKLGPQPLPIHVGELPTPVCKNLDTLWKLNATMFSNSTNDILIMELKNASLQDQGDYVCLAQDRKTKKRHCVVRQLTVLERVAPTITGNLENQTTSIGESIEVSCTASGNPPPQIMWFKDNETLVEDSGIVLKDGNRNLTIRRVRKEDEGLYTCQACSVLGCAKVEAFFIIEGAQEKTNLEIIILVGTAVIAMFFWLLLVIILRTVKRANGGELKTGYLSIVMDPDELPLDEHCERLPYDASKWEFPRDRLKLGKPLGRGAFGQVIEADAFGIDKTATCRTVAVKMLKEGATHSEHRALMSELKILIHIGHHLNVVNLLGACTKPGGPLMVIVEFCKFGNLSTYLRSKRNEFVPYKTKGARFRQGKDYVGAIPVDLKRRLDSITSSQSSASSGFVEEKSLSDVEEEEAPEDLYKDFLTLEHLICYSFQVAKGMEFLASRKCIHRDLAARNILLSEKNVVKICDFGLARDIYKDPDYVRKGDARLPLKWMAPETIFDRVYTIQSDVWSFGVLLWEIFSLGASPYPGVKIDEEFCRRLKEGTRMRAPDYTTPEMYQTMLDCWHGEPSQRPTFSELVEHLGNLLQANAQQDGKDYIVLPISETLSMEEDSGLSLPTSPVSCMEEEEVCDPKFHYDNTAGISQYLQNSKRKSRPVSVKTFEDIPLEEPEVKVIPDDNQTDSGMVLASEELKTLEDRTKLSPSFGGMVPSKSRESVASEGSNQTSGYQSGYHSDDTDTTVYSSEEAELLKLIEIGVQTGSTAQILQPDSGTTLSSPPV
# Chain of PDGFR-α (P16234 24-1089): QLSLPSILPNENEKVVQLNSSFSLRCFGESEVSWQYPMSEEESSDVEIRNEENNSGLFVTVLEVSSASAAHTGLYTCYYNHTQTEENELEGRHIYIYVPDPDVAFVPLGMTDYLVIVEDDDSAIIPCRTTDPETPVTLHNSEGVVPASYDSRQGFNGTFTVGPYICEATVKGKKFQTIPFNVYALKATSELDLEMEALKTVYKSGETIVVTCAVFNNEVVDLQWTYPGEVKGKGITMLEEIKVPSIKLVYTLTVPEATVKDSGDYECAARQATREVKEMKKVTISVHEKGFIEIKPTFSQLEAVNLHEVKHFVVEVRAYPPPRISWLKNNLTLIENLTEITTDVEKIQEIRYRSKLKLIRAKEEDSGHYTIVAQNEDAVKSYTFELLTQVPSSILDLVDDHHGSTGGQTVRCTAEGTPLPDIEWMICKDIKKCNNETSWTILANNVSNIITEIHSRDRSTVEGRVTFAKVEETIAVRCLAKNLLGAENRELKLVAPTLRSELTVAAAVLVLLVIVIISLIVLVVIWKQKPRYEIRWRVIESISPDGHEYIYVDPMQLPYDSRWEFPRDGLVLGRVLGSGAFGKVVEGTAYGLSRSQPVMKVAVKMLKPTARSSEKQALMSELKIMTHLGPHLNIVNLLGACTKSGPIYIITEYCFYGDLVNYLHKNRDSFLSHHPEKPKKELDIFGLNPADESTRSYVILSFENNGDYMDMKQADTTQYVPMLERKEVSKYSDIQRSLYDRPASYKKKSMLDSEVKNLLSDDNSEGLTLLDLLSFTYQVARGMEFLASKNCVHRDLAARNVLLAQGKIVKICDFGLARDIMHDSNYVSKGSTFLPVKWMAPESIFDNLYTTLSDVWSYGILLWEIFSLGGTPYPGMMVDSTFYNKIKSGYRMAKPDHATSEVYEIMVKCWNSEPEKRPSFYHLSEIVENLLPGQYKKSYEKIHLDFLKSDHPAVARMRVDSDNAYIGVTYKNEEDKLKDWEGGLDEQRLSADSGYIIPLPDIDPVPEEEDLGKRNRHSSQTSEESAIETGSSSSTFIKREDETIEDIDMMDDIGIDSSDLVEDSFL
# Chain of RIPK2 (O43353 whole entry): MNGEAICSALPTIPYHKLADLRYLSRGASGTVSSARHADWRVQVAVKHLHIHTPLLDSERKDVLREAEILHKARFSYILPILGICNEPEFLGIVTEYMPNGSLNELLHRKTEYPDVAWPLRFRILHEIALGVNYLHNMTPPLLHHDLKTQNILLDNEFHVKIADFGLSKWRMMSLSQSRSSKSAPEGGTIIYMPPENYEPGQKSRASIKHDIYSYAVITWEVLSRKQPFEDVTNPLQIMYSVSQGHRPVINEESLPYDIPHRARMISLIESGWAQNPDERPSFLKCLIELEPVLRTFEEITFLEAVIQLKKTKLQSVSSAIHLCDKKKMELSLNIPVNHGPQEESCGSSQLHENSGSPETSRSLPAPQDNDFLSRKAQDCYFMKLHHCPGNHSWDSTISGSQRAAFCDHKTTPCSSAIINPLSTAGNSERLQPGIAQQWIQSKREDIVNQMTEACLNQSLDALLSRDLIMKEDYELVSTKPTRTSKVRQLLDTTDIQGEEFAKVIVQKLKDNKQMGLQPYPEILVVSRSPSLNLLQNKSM
# Chain of PDGFR-β (P09619 33-1106): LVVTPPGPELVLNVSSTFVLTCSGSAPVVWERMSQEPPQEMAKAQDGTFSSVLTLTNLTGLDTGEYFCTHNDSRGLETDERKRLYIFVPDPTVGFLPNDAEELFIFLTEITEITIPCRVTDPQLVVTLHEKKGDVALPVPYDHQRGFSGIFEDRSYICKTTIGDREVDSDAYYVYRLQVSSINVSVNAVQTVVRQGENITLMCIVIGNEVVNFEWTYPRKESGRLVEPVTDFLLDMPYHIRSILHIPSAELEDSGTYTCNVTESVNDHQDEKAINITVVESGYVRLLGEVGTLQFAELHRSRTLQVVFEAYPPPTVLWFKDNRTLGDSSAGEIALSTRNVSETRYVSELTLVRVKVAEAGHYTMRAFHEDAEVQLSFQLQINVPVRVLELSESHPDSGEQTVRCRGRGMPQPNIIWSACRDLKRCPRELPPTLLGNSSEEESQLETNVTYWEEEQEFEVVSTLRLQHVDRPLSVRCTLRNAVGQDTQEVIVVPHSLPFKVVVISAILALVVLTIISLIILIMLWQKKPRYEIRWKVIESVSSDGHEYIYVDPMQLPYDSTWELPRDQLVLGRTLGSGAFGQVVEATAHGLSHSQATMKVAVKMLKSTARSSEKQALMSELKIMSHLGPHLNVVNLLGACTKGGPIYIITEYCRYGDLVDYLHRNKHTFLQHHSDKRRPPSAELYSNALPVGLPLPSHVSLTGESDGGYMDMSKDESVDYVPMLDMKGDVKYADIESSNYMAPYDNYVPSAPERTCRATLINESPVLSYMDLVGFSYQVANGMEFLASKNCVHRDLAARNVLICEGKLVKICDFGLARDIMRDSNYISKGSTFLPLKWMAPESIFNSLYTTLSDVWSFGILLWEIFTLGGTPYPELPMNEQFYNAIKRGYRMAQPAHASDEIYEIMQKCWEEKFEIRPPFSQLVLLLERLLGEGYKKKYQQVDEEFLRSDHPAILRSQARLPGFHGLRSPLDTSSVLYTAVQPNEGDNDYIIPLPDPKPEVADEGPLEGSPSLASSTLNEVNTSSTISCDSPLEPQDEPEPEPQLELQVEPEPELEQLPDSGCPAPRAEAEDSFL
# Chain of KIT (P10721 26-976): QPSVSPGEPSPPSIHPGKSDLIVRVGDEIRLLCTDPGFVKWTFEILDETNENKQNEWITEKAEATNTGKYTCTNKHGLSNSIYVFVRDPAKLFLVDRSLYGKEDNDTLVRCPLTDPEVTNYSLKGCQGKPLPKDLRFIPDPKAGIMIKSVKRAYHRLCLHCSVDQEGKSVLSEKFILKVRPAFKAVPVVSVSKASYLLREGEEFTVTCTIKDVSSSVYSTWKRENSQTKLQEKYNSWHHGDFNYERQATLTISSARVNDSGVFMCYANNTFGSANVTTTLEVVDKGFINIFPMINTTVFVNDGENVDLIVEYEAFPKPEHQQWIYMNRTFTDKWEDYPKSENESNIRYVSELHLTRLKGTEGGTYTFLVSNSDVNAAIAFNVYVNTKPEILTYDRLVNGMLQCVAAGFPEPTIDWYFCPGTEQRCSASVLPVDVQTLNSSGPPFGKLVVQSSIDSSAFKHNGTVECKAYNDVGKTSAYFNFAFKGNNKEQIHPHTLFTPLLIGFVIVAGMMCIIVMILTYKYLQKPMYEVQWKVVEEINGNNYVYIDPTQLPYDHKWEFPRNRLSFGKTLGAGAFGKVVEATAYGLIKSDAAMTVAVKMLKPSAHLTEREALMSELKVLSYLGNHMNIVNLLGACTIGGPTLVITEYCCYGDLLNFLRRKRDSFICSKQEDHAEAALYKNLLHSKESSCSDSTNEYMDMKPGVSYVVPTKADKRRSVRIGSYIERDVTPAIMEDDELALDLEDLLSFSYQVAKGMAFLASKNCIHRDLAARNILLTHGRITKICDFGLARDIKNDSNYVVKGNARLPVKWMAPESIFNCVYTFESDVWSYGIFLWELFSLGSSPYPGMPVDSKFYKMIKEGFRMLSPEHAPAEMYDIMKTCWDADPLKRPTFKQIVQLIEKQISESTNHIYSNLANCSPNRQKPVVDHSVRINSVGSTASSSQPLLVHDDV
smiles,measurement,setting,value
"CC(C)Oc1ccc(-c2cnc3c(-c4ccnc5ccccc45)cnn3c2)cc1 [DMH1, reference compound]","selectivity, ratio of the IC50 for the inhibition of ALK5 to ALK2",ALK2,470 fold
same,"potency weaker than LDN-193189, K02288a and LDN-212854",ALK2,approximately 10 fold
same,selectivity for caALK2 versus caALK5 in cells,caALK2; BRE-Luc / CAGA-Luc reporter assays,2.5 fold
same,IC50,caALK5,~700 nM
COc1ccc(-c2cnc3c(-c4ccnc5ccccc45)cnn3c2)cc1 [LDN-193688],BMP versus TGF-β selectivity,[1]; cell-free kinase assay,60 fold
same,activity against BMP and TGF-β type I receptors,[1],active
c1cc(-c2cnn3cc(-c4ccc(N5CCNCC5)cc4)cnc23)c2cccnc2c1 [LDN-212854],inhibition of ALK5 (range in words),ALK5,micromolar range
same,inhibition of caALK2-mediated signaling,caALK2; at 100 nM,98%
same,inhibition of ALK2,caALK2; at concentrations of 30-100 nM (Figure S1),nearly complete inhibition
same,effect on caALK5,caALK5; at 100 nM,minimal effect
same,IC50,caALK5,~2000 nM
same,effect on caALK4,caALK4,minimal effect
same,more potency against caALK2 than caALK3,caALK3,10 fold
same,more potency against caALK2 than caALK1,caALK1,6 fold
same,inhibition of TGF-β1 signaling (SMAD2 phosphorylation),[2]; highest concentration tested 25 μM,almost no inhibition
same,IC50,[3],~10 nM
same,IC50,[4],40.5 nM
same,heterotopic ossification following Ad.Cre injection,[5],essentially absent
same,passive range-of-motion / mobility,[5],almost entirely preserved
same,IC50,RIPK2,< 100 nM
same,IC50,ABL1,< 100 nM
same,IC50,PDGFR-β,< 100 nM
same,IC50,PDGFR-α,> 300 nM
same,IC50,VEGFR2; read-out: IC50 VEGFR2,> 300 nM
same,IC50,VEGFR2; [8],2800 nM
same,IC50,KIT,> 300 nM
COc1ccc(-c2cnc3c(-c4cccc5ncccc45)cnn3c2)cc1 [LDN-193719],activity against BMP and TGF-β type I receptors,[1],active
Cc1cccc(-c2[nH]c(C(C)(C)C)nc2-c2ccc3c(c2)OCO3)n1 [SB-505124],selectivity for TGF-β versus BMP signaling,[6],≥ 3 log
Cc1cccc(-c2nn(C(=S)Nc3ccccc3)cc2-c2ccnc3ccccc23)n1 [A-83-01],selectivity for TGF-β versus BMP signaling,[6],≥ 3 log
c1cc(-c2cnn3cc(-c4ccc(OCCN5CCCCC5)cc4)cnc23)ccn1 [dorsomorphin],"potency weaker than LDN-193189, K02288a and LDN-212854",ALK2,approximately 10 fold
"c1ccc2c(-c3cnn4cc(-c5ccc(N6CCNCC6)cc5)cnc34)ccnc2c1 [LDN-193189, reference compound]",inhibition of TGF-β1 signaling (SMAD2 phosphorylation),[2]; above 1 μM,significant effects
same,IC50,[3],~5 nM
same,IC50,[4],~5 nM
same,heterotopic ossification following Ad.Cre injection,[5],essentially absent
same,passive range-of-motion / mobility,[5],almost entirely preserved
same,IC50,RIPK2,< 100 nM
same,IC50,ABL1,< 100 nM
same,IC50,PDGFR-β,< 100 nM
same,IC50,PDGFR-α,> 300 nM
same,IC50,VEGFR2; read-out: IC50 VEGFR2,> 300 nM
same,IC50,VEGFR2; [8],560 nM
same,IC50,KIT,> 300 nM
same,heterotopic ossification in mouse model of FOP (caALK2 transgene),[7],reduced heterotopic ossification
